Screens from PubChem BioAssay.
KCNQ1 inh = human KCNQ1 channel inhibition. P51787. CHO-K1 KCNQ1, FluxOR thallium flux fluorescence; stronger effect = higher value. B-score at 10 µM. 310,000 compounds, 1.3% hits. AID 2642;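 active means compounds whose thallium flux B-score, printed positive for inhibition, exceeds three library SD while starting fluorescence stays within three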;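 further: channel opened by potassium depolarization with thallium stimulus after 20 min compound exposure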
KCNK3 block = human KCNK3 channel inhibition, primary screen. O14649. CHO-KCNK3 thallium flux, FluxOR fluorescence; stronger effect = lower value. B-score at 10 µM. 340,000 compounds, 0.84% hits. AID 602410;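 active means B-score under library mean minus 4 SD, starting fluorescence ratio at most library mean plus 5 SD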;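 further: more negative B-score means stronger inhibition of thallium flux through KCNK3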
Target sequence (O14649 whole entry, looked up): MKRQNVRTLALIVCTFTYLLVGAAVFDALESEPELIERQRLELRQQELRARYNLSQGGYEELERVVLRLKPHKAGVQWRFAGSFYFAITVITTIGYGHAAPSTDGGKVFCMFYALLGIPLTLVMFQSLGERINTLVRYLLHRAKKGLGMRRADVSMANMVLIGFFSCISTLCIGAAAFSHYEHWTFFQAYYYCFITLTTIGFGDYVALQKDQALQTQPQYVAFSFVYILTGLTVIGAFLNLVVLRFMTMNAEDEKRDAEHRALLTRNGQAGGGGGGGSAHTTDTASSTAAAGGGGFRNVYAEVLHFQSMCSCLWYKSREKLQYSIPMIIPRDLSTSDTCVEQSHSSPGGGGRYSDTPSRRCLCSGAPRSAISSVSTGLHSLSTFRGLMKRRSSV
KCNQ1 act = potentiates or activates the human KCNQ1 potassium channel; CHO-K1 KCNQ1, thallium flux FluxOR fluorescence; stronger effect = higher value; B-score at 10 µM; 310,000 compounds, 0.35% hits;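 active means fluorescence ratio B-score, a plate-corrected score, at least three library SD, with initial intensity B-score within 5 SD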
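Assay system: CHO-K1 cells stably expressing KCNQ1; Medium: assay buffer with matched DMSO; Also added: K+/Tl+ depolarizing stimulus; Dosing: single dose; Timing: dye 90 min, compound 20 min, room temperature; Measured by: kinetic FluxOR thallium fluorescence, 10-s 1-Hz baseline, 110-s post-stimulus read; Read-out: peak-minus-minimum fluorescence over initial fluorescence, negative-control normalized, B-scored.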
KCNK9 inh = inhibitors of human KCNK9 two-pore domain potassium channel. HEK293 KCNK9, FluxOR thallium flux fluorescence; stronger effect = lower value. B-score at 10 µM. AID 488922. 310,000 compounds, 1.2% hits;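 active means ratio B-score over 3 SD below the library mean, with starting fluorescence within 5 SD of its mean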;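 further: negative B-score means less thallium flux so channel inhibition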
hERG rescue = hERG (human) protection from proarrhythmic block; activation (rescue from dofetilide block), less the hit threshold, % at 10 µM; CHO-hERG, FluxOR thallium flux, dofetilide IC70 present; 310,000 compounds, 0.51% hits; AID 1511;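 active means activation above the mean of controls blocked by dofetilide plus 5 SD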;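 further: thallium influx through hERG after potassium depolarization seen as dye fluorescence rise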
Kir21 block = Kir2.1 (mouse) channel inhibition; AID 1672; HEK293-Kir2.1, FluxOR thallium flux fluorescence; stronger effect = lower value; 310,000 compounds, 0.85% hits; B-score at 10 µM;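 active means fluorescence ratio B-score at or below minus 3 SD of library scores, with starting-brightness B-score within 2 SD, cut at about -4.2 in these data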;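 further: channel flux triggered by added potassium and thallium sulfate stimulus; B-score of peak minus minimum fluorescence over baseline after thallium stimulus; more negative B-score means stronger Kir2.1 block with less thallium influx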
KCNK9 inh conf = confirmation of human KCNK9 potassium channel inhibitors. shares compounds with KCNK9 inh. HEK293 KCNK9 cells, FluxOR thallium flux fluorescence. inhibition, % at 10 µM. 4,900 compounds, 43% hits. AID 492992;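 active means thallium signal inhibited by more than 5 SD of the compound-free buffer control wells, on both duplicate plates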;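 further: 0% = assay buffer control wells without compound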
Kir2-1 spec = tests whether KCNK9 modulators also affect mouse Kir2.1 | shares compounds with KCNK9 inh | Kir2.1 cells, FluxOR thallium flux fluorescence | inhibition, % at 10 µM | 4,900 compounds, 4% hits | AID 492993;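 active means thallium signal drop more than 5 SD beyond the mean of the no-compound control wells, seen in both duplicate plates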;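 further: signal is fluorescence rise after thallium addition divided by baseline fluorescence; plate controls were assay buffer only for no effect and full block by chlorpromazine control for full effect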
KCNK9 uninduced = second check of KCNK9 modulator effects in non-induced HEK293 cells; shares compounds with KCNK9 inh; FluxOR thallium flux; inhibition, % at 10 µM; 4,900 compounds, 40% hits;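 active means thallium signal drop beyond 5 SD of the untreated control mean, on both duplicate plates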;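 further: plate controls were buffer only IC0 wells for no effect and SID17386958 at its maximal inhibitory level for full effect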
The depositor's hits bear a star; i = inactive; nt = no result given. Hits are enriched below; roughly 3.7% of the tested compounds scored in any of these assays.

SMILES | KCNQ1 inh | KCNK3 block | KCNQ1 act | KCNK9 inh | hERG rescue | Kir21 block | KCNK9 inh conf | Kir2-1 spec | KCNK9 uninduced
Cc1ccc(C(=O)OCC(=O)N2C(C)CCCC2C)cc1S(=O)(=O)N1CCCCC1 (configuration not stated) | i | i | i | i | -9.2 | -0.12 | nt | nt | nt
Cc1ccc(NS(=O)(=O)c2cc(C(=O)N3CCc4ccccc4C3)ccc2Cl)cc1 | i | i | i | -12.5* | -3.8 | 0.51 | i | i | 25.5%*
COc1ccccc1NC(=O)c1ccc(-c2ccc(Br)cc2)o1 | i | i | i | -10.7* | -2.5 | 1.83 | 33.0%* | i | 30.5%*
Cc1cccc(-n2c(SCC(=O)N3CC(=O)Nc4ccccc43)nc3ccccc3c2=O)c1C | i | i | i | i | -6.3 | 0.06 | nt | nt | nt
COc1cccc(/C=N/NC(=O)c2nc(-c3ccccc3)cc(-c3ccccc3)n2)c1 | i | i | i | -8.54* | -20.2 | -0.2 | 34.0%* | i | i
Cc1cc2ccccn2c1C(=O)c1nc(NCc2ccccc2)ncc1Cl | i | i | i | i | -7.0 | 0.04 | i | i | 25.5%*
COc1cccc(-c2nn(-c3ccccc3)cc2CN(C)Cc2ccno2)c1 | i | i | i | i | -8.3 | -0.53 | nt | nt | nt
C=CCn1c(=NC(=O)CN2C(=O)CCC2=O)sc2cccc(OC)c21 | i | i | i | i | -6.9 | -0.05 | nt | nt | nt
O=C(NCCC(=O)N1CCN(c2ccc(F)cc2)CC1)c1ccco1 | nt | i | nt | nt | nt | nt | nt | nt | nt
Cc1onc(-c2ccccc2Cl)c1C(=O)NC(=S)NCc1cccnc1 | i | i | i | i | -11.9 | -0.92 | i | i | i
Cn1nc(C(F)(F)F)cc1C(=O)NC1CCCCCC1 | i | i | i | i | -5.1 | 0.83 | nt | nt | nt
CN(Cc1nccn1C)C(=O)CCc1nnc(CCC2CCCCC2)o1 | i | i | i | i | -8.4 | -0.09 | nt | nt | nt
Cc1ccc(C(=O)COC(=O)C2C3C=CC(C3)C2C(=O)OCC(=O)c2ccc(C)c(C)c2)cc1C (configuration not stated) | i | i | i | i | -9.7 | -0.16 | i | i | i
CCC(C)NC(=O)CC(NS(=O)(=O)c1ccc(NC(C)=O)cc1)C(C)C (configuration not stated) | i | i | i | i | -9.7 | -0.4 | nt | nt | nt
N/C(=N\OC(=O)Cc1ccc(-c2ccccc2)cc1)c1ccncc1 | i | i | i | i | -5.6 | -0.96 | 30.0%* | i | i
Cc1ccc(-c2nc(=S)c3c(n2Cc2ccco2)CCCC3)cc1 | nt | i | nt | nt | nt | nt | nt | nt | nt
COc1ccccc1N(Cc1ccccc1)S(=O)(=O)c1cccc(C(=O)O)c1 | i | i | i | i | -4.5 | 0.53 | nt | nt | nt
COC(=O)c1ccccc1NC(=O)C12CC3CC(C1)CC(n1cnc(Cl)n1)(C3)C2 | i | i | i | i | -17.1 | 0.95 | i | i | i
COc1ccc(CNc2nc(NC(C)=O)nn2-c2ccccc2)cc1 | i | i | i | i | -5.1 | -0.35 | nt | nt | nt
CC(C)C(CCNC1CCN(C)CC1)c1ccc(Cl)cc1 (configuration not stated) | i | i | i | i | -5.8 | -1.41 | nt | nt | nt
COc1cc(C)ccc1N(CCCN1C(=O)c2cccc3cccc(c23)C1=O)C(=O)c1cccs1 | i | i | i | -14.1* | -22.0 | 1.22 | 80.0%* | i | 33.5%*
CCOc1ccc(Cc2c(Cl)nc(SC)nc2OC)cc1 | i | i | i | i | -12.6 | 1.82 | i | i | 25.5%*
COc1ccc(-c2csc(Nc3ccccc3)[n+]2Cc2ccccc2)cc1 | i | i | i | -9.39* | -15.5 | 0.56 | 45.5%* | i | 27.0%*
CCC(=O)N1CCc2cc(S(=O)(=O)CCC(=O)N3CCN(c4ccc(C(C)=O)cc4)CC3)ccc21 | i | i | i | i | -7.9 | 0.87 | nt | nt | nt
COc1ccc(N(CCCN2C(=O)c3cccc4cccc(c34)C2=O)C(=O)c2cccs2)cc1 | i | i | i | i | -7.9 | 0.43 | nt | nt | nt
SMILES | KCNQ1 inh | KCNK3 block | KCNQ1 act | KCNK9 inh | hERG rescue | Kir21 block | KCNK9 inh conf | Kir2-1 spec | KCNK9 uninduced
Cc1cc(C)cc(CC(Cc2nc3ccccc3[nH]2)c2nc3ccccc3[nH]2)c1 (configuration not stated) | 12* | i | i | -8.1* | -7.8 | -0.61 | 29.0%* | i | 37.0%*
Cc1[nH]c2ccc(F)cc2c1CCN(Cc1cccnc1)C(=S)Nc1cccc(F)c1 | i | i | i | -9.13* | -6.3 | -1.35 | 41.5%* | i | 44.0%*
CC(OC(=O)Cc1ccc(Cl)cc1)C(=O)NCCC1=CCCCC1 (configuration not stated) | i | i | i | i | -3.1 | -1.08 | nt | nt | nt
CC(C)CCN1CCN(CC#Cc2ccccc2)CC1CCO (configuration not stated) | i | i | i | i | -5.0 | -1.15 | nt | nt | nt
CCc1ccc(NC(=O)COC(=O)Cn2cnc3ccccc32)cc1 | nt | i | nt | nt | nt | nt | nt | nt | nt
Cc1nn(-c2ccccc2)c(Cl)c1/C=N/Nc1ccc(S(=O)(=O)Nc2ccccc2C(=O)O)cc1[N+](=O)[O-] | i | i | i | i | -11.0 | 1.82 | i | i | i
CCOC(=O)c1ccc(N2CCCCC2)c(NS(=O)(=O)c2cccc(C(F)(F)F)c2)c1 | i | i | i | -11.3* | -6.0 | 0.53 | 56.5%* | i | 34.5%*
CN(CCCC1CCCC1)C(=O)c1cc(COc2ccc(F)cc2F)on1 | i | i | i | i | -12.8 | -1.64 | i | i | i
COc1ccc2nc(N(Cc3ccccc3)C(=O)CCNC(C)=O)sc2c1 | i | i | i | i | -10.3 | -0.27 | nt | nt | nt
CCNC(=O)n1nccc1C(C)Oc1ccccc1 (configuration not stated) | i | i | i | i | -7.3 | 4.07e-16 | nt | nt | nt
C#CCn1c(S(=O)(=O)Cc2ccc(OC)cc2)nc(-c2ccccc2)c1-c1ccccc1 | i | -9.38* | i | -18.4* | -1.9 | 0.07 | 62.5%* | i | 25.5%*
O=S(=O)(N/N=C/c1ccc(Cl)cc1)c1ccc(Cc2ncc(C(F)(F)F)cc2Cl)s1 | 10* | -9.28* | i | i | -16.5 | -0.58 | i | i | i
CN(C(=O)COC(=O)c1ccc(Cl)c(S(=O)(=O)NCc2ccccc2)c1)C1CCS(=O)(=O)C1 (configuration not stated) | nt | i | nt | nt | nt | nt | nt | nt | nt
